Source: ChEMBL document CHEMBL5696444 (Nat Commun, 2017)
Activity calls are given as the source filed them. No cut-off for these calls is given here.

Tests used:
[1] = test system: HCT-116; experiment: Induction of apoptosis in human HCT-116 cells assessed as early apoptosis at 0.5 uM incubated for > 6 hrs by annexin V/PI staining based analysis (Rvb=3.29%); assay type: functional
[2] = molecular target: Dual specificity protein kinase CLK2 (Homo sapiens, UniProt P49760); experiment: Inhibition of N-terminal FLAG-tagged human CLK2 at 123 nM in the presence of ATP by Kinome scan method relative to control; details: time > 6.0 hrs
Dual specificity protein kinase CLK2, sequence (P49760 whole entry, looked up): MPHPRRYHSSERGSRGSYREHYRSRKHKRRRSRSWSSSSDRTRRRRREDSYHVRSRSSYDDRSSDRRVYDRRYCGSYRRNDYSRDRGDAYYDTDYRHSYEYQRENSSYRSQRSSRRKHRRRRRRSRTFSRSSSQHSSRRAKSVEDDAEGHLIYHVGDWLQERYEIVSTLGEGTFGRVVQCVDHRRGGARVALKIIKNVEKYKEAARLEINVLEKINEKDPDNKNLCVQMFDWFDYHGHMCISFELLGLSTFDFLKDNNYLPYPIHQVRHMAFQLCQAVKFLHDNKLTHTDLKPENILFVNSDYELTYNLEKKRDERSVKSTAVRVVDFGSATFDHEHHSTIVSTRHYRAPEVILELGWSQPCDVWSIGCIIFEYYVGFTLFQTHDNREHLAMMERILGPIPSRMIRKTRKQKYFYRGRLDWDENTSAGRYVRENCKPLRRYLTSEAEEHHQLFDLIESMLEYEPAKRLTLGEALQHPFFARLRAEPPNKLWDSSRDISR

[3] = molecular target: Dual specificity protein kinase CLK1 (Homo sapiens) (UniProt P49759); experiment: Inhibition of CLK (unknown origin) in human MDA-MB-468 cells assessed as SRSF1 phosphorylation level incubated for 3 hrs by immunoblot analysis; assay type: cell-based
Dual specificity protein kinase CLK1 (Homo sapiens), sequence (P49759 whole entry, looked up, canonical isoform): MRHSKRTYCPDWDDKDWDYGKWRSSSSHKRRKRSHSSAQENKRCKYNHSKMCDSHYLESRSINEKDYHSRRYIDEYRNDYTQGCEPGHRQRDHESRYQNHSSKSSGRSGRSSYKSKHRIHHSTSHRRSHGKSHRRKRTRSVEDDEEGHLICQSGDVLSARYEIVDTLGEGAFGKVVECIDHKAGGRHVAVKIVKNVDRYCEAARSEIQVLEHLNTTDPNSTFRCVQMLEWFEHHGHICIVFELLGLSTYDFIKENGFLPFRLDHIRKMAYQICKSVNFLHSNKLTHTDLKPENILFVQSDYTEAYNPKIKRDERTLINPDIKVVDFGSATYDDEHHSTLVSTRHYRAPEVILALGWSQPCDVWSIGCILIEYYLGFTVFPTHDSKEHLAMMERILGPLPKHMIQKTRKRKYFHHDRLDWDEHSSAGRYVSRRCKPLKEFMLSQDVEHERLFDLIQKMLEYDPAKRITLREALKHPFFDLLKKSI

[4] = molecular target: Angiopoietin-1 receptor (Homo sapiens) (UniProt Q02763); experiment: Inhibition of TEK (unknown origin) at 100 nM in the presence of ATP by Kinome scan method relative to control
Angiopoietin-1 receptor (Homo sapiens), sequence (Q02763 whole entry): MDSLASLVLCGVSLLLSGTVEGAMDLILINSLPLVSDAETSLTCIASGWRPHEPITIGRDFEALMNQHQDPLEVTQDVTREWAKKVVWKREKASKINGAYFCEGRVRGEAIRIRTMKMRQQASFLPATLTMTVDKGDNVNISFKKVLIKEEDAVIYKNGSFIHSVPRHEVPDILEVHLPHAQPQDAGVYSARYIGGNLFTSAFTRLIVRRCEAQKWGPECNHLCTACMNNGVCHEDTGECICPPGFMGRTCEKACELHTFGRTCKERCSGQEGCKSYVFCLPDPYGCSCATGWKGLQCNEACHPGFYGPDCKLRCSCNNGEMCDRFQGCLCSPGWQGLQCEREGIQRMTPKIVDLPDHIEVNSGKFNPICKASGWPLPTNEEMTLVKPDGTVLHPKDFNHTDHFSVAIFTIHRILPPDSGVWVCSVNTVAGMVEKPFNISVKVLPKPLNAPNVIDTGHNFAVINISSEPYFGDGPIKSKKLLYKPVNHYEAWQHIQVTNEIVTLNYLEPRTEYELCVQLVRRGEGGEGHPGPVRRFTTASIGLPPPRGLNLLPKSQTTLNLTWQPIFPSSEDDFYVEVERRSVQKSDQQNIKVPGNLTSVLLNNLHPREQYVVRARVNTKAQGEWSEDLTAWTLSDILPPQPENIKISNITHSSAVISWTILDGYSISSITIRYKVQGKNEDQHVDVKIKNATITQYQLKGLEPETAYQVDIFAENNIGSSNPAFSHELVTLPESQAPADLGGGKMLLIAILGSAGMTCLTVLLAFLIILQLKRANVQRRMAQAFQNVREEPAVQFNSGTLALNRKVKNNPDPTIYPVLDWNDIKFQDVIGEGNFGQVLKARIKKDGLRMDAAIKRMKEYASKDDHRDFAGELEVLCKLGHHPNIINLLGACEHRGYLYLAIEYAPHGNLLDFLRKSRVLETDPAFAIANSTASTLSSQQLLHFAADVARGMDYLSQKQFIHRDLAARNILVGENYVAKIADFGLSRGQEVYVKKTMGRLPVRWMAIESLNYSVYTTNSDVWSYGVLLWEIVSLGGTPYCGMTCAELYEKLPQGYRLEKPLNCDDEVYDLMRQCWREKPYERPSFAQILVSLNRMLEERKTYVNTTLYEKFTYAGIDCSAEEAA

[5] = test system: HCT-116; experiment: Induction of apoptosis in human HCT-116 cells assessed as necrosis cells at 1 uM incubated for > 6 hrs by annexin V/PI staining based analysis (Rvb=0.55%); assay type: functional
[6] = molecular target: Tyrosine-protein kinase ABL1 (Homo sapiens) (UniProt P00519); experiment: Inhibition of ABL1 (unknown origin) at 1000 nM in the presence of ATP by Kinome scan method relative to control; details: time > 6.0 hrs
[7] = test system: HCT-116; experiment: Induction of cell cycle arrest in human HCT-116 cells assessed as sub G0/G1 phase at 10 uM incubated for 24 hrs by flow cytometry analysis (Rvb=2.5%); assay type: functional
[8] = molecular target: Dual specificity protein kinase CLK1 (Homo sapiens) (UniProt P49759); experiment: Inhibition of CLK (unknown origin) in human 184-hTERT cells assessed as induction in alternative splicing effect in CDC6-RARA level incubated for 6 hrs by RT-PCR analysis; assay type: cell-based; details: dose 0.2-5 µM
How it was run: (§1)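 Cells exposed to graded T3 concentrations for 6 h (chosen to avoid cytotoxicity), with a DMSO vehicle control. Total RNA was reverse-transcribed with oligo-dT primers. Targeted splice or conjoined-gene products were quantified by real-time qPCR or by targeted next-generation sequencing. Conjoined-gene isoform expression was normalized to a sequenced housekeeping gene.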

[9] = molecular target: Dual specificity protein kinase CLK3 (Homo sapiens) (UniProt P49761); experiment: Inhibition of CLK3 (unknown origin) in human HCT-116 cells assessed as increase in CLK3 protein level at 0.5 to 0.1 uM incubated for 6 hrs by immunoblot analysis; assay type: cell-based; details: dose 0.5-0.1 µM
How it was run: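 HCT116 cells were treated for 3 or 6 h and lysed in SDS sample buffer (Tris-HCl pH 6.8), then boiled for 5 min. Lysates were run on 5–15% or 4–12% gradient gels and transferred to nitrocellulose or PVDF. Blots were blocked in milk or BSA/TBS-T and probed overnight at 4 °C with anti-phospho-SR (1H4, 1/1000), anti-SR, anti-CLK1 or anti-CLK3 antibodies, with GAPDH as loading control.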

[10] = molecular target: Dual specificity protein kinase CLK1 (Homo sapiens) (UniProt P49759); experiment: Inhibition of CLK (unknown origin) in human 184-hTERT cells assessed as induction in alternative splicing effect in MRPS10-GUCA1B level incubated for 6 hrs by RT-PCR analysis; assay type: cell-based; details: dose 0.2-5 µM; how it was run: as §1
[11] = test system: HCT-116; experiment: Induction of cell cycle arrest in human HCT-116 cells assessed as S phase at 0.1 uM incubated for 6 hrs by flow cytometry analysis (Rvb=39.3%); assay type: functional
[12] = molecular target: Dual specificity mitogen-activated protein kinase kinase 1 (Homo sapiens) (UniProt Q02750); experiment: Inhibition of MAP2K1 (unknown origin) at 1000 nM in the presence of ATP by Kinome scan method relative to control
[13] = molecular target: Fibroblast growth factor receptor 1 (Homo sapiens) (UniProt P11362); experiment: Inhibition of FGFR1 (unknown origin) at 100 nM in the presence of ATP by Kinome scan method relative to control
Fibroblast growth factor receptor 1 (Homo sapiens), sequence (P11362 22-822 limits assumed): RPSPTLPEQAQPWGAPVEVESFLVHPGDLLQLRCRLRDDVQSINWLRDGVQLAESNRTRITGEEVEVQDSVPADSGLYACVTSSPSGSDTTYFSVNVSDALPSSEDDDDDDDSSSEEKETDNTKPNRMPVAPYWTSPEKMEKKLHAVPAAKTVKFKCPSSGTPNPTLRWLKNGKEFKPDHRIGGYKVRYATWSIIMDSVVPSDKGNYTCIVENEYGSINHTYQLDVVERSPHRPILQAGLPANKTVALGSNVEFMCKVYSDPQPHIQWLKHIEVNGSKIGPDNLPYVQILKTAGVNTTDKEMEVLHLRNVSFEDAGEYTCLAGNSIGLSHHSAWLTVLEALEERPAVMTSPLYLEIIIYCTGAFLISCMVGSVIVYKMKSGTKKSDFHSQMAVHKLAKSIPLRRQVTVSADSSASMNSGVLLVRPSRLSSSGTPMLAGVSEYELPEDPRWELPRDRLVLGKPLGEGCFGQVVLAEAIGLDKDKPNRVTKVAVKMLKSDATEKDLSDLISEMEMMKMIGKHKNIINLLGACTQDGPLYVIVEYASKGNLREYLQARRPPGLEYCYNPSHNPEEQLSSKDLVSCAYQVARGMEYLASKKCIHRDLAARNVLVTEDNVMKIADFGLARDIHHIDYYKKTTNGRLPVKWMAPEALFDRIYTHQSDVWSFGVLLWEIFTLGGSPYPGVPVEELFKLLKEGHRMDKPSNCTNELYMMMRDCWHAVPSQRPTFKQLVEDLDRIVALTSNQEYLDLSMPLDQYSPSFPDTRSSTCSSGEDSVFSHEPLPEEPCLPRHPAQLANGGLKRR

[14] = molecular target: Ephrin type-B receptor 1 (Homo sapiens) (UniProt P54762); experiment: Inhibition of EPHB1 (unknown origin) at 100 nM in the presence of ATP by Kinome scan method relative to control
[15] = molecular target: T1, Cyclin-dependent kinase 5/CDK5 activator 1 (Homo sapiens) (UniProt Q00535+Q15078); experiment: Inhibition of CDK5/p25 (unknown origin) at 100 nM in the presence of ATP by Kinome scan method relative to control; assay type: protein-complex assay
T1 sequence (Q00535 whole entry, canonical isoform): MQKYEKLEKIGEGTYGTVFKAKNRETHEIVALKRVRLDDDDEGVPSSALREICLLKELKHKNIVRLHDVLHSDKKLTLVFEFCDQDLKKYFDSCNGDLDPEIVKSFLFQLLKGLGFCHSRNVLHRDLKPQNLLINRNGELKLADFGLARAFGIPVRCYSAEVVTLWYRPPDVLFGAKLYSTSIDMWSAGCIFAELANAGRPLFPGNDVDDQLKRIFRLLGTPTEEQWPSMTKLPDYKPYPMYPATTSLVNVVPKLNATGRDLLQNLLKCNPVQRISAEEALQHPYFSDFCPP
T1 sequence (Q15078 99-307 partner limits assumed): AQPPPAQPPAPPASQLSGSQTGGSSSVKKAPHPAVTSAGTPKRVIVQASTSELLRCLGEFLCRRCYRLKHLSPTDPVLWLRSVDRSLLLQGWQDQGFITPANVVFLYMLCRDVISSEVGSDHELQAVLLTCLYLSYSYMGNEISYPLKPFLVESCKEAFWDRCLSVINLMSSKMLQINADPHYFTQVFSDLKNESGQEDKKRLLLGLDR

[16] = molecular target: Casein kinase I isoform alpha (Homo sapiens) (UniProt P48729); experiment: Inhibition of CSNK1A1 (unknown origin) at 1000 nM in the presence of ATP by Kinome scan method relative to control
Casein kinase I isoform alpha (Homo sapiens), sequence (P48729 2-337 limits assumed): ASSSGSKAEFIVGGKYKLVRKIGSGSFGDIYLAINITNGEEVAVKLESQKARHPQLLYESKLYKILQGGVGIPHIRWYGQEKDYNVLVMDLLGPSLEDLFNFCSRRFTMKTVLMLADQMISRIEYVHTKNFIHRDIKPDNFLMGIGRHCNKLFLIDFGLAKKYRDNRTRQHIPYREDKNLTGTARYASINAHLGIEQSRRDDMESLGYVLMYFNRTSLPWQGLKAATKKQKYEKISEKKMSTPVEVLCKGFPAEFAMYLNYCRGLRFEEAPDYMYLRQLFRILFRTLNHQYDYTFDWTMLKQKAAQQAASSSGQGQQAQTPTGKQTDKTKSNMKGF

[17] = molecular target: T1, Cyclin-dependent kinase 5/CDK5 activator 1 (Homo sapiens); experiment: Inhibition of CDK5/p25 (unknown origin) at 1000 nM in the presence of ATP by Kinome scan method relative to control; assay type: protein-complex assay
[18] = molecular target: Dual specificity tyrosine-phosphorylation-regulated kinase 4 (Homo sapiens) (UniProt Q9NR20); experiment: Inhibition of DYRK4 (unknown origin) at 1110 nM in the presence of ATP by Kinome scan method relative to control; details: time > 6.0 hrs
Dual specificity tyrosine-phosphorylation-regulated kinase 4 (Homo sapiens), sequence (Q9NR20 whole entry): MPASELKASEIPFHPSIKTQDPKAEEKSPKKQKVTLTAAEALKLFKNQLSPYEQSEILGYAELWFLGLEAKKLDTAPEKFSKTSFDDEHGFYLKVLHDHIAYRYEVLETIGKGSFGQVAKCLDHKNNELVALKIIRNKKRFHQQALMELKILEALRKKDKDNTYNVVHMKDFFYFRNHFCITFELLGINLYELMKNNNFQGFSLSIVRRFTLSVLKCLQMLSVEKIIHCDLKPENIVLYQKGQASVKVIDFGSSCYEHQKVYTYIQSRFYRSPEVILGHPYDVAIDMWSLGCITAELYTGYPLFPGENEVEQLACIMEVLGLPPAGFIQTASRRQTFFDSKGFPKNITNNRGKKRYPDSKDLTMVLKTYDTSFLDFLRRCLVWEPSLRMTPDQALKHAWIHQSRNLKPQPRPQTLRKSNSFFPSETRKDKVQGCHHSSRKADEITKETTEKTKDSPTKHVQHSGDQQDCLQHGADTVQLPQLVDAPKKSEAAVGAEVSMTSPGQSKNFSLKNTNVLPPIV

[19] = test system: HCT-116; experiment: Induction of cell cycle arrest in human HCT-116 cells assessed as S phase at 5 uM incubated for 24 hrs by flow cytometry analysis (Rvb=46.4%); assay type: functional
[20] = molecular target: cAMP-dependent protein kinase catalytic subunit alpha (Homo sapiens) (UniProt P17612); experiment: Inhibition of PRKACA (unknown origin) at 1000 nM in the presence of ATP by Kinome scan method relative to control
[21] = molecular target: SRSF protein kinase 1 (Homo sapiens) (UniProt Q96SB4); experiment: Inhibition of SRPK1 (unknown origin) at 123 nM in the presence of ATP by Kinome scan method relative to control; details: time > 6.0 hrs
[22] = test system: HCT-116; experiment: Induction of apoptosis in human HCT-116 cells assessed as early apoptosis at 5 uM incubated for > 6 hrs by annexin V/PI staining based analysis (Rvb=3.29%); assay type: functional
[23] = test system: HCT-116; experiment: Induction of cell cycle arrest in human HCT-116 cells assessed as sub G0/G1 phase at 0.1 uM incubated for 24 hrs by flow cytometry analysis (Rvb=2.5%); assay type: functional
[24] = Stability of compound in tissue culture medium assessed as remaining parent compound at 5.44 uM incubated for 6 hrs; assay type: physicochemical; details: read-out: Stability
[25] = test system: HCT-116; experiment: Induction of apoptosis in human HCT-116 cells assessed as late apoptosis at 0.1 uM incubated for > 6 hrs by annexin V/PI staining based analysis (Rvb=6.12%); assay type: functional
[26] = molecular target: Dual specificity mitogen-activated protein kinase kinase 2 (Homo sapiens) (UniProt P36507); experiment: Inhibition of MAP2K2 (unknown origin) at 1000 nM in the presence of ATP by Kinome scan method relative to control
[27] = molecular target: Casein kinase I isoform alpha (Homo sapiens) (UniProt P48729); experiment: Inhibition of CSNK1A1 (unknown origin) at 100 nM in the presence of ATP by Kinome scan method relative to control
[28] = molecular target: Casein kinase I isoform delta (Homo sapiens) (UniProt P48730); experiment: Inhibition of CSNK1D (unknown origin) at 1000 nM in the presence of ATP by Kinome scan method relative to control
Casein kinase I isoform delta (Homo sapiens), sequence (P48730 whole entry, looked up, canonical isoform): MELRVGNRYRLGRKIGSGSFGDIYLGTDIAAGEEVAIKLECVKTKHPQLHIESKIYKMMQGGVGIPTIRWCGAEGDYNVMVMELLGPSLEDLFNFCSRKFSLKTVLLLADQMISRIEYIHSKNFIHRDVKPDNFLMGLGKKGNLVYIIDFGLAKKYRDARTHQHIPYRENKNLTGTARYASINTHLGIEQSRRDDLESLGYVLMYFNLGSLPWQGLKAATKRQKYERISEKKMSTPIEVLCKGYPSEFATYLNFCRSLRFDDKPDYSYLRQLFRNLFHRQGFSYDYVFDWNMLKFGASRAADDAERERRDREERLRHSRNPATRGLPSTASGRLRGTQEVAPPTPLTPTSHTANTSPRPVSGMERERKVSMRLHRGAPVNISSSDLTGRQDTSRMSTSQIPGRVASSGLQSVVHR

[29] = molecular target: Mitogen-activated protein kinase 14 (Homo sapiens) (UniProt Q16539); experiment: Inhibition of MAPK14 (unknown origin) at 100 nM in the presence of ATP by Kinome scan method relative to control

inhibition [2]: 92%
inhibition [3]: Active
inhibition [4]: 0%
inhibition [6]: 56%
inhibition [8]: Dose-Dependent Effect
inhibition [9]: Active
inhibition [10]: Dose-Dependent Effect
inhibition [12]: 11%
inhibition [13]: 4%
inhibition [14]: 5%
inhibition [15]: 2%
inhibition [16]: -3%
inhibition [17]: 1%
inhibition [18]: -3%
inhibition [20]: 4%
inhibition [21]: -3%
remaining at 6 h, 5.44 µM [24]: 98.9%
inhibition [26]: 14%
inhibition [27]: -4%
inhibition [28]: 4%
inhibition [29]: 5%
Structure (SMILES): CN1CCN(C(=O)C(C)(C)c2ccc(C(=O)Nc3cn4cc(-c5ccncc5)ccc4n3)cc2)CC1 [T3-CLK]
Activity [1]: 3.04%
Activity [5]: 0.73%
Activity [7]: 19%
Activity [11]: 45.5%
Activity [19]: 45.5%
Activity [22]: 4.32%
Activity [23]: 2.8%
Activity [25]: 8.29%
